Laboratory results: ChEMBL document CHEMBL2151009, “Structures and mechanisms of antitumor agents: xestoquinones uncouple cellular respiration and disrupt HIF signaling in human breast tumor cells” (J Nat Prod, 2012)
Where a name gives a salt, the structure may show the parent alone. Activity calls are given as the source filed them. The calls are words filed in the database; no cut-off is given here.

Key:
[1] = molecular target: T1, Hypoxia inducible factors; HIF-1-alpha, HIF-2-alpha (Homo sapiens, UniProt Q16665+Q99814); assay: Inhibition of HIF1-mediated VEGF production in human T47D cells under 1,10-phenanthroline-induced hypoxic condition at 10 uM after 16 hrs by ELISA; assay type: cell-based
In short: (§1)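 T47D cells exposed 16 h to hypoxia (1% O2) or to 1,10-phenanthroline (10 μM), with compound at 10 μM. Secreted VEGF in conditioned medium measured by ELISA and normalized to cellular protein. Cycloheximide 10 μM as positive control; normoxic medium control included. Mean + SD of one experiment in triplicate.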

[2] = molecular target: T1, Hypoxia inducible factors; HIF-1-alpha, HIF-2-alpha; assay: Inhibition of HIF1-mediated VEGF production in human T47D cells under hypoxic condition at 10 uM after 16 hrs by ELISA; assay type: cell-based; in short: as §1
[3] = molecular target: T1, Hypoxia inducible factors; HIF-1-alpha, HIF-2-alpha; assay: Inhibition of 1,10-phenanthroline-induced HIF1 activation in human T47D cells after 16 hrs by HRE3-TK-luciferase reporter gene assay; assay type: cell-based
In short: (§2)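 T47D reporter assay for HIF-1 activity. Induced by hypoxia (1% O2) or by 1,10-phenanthroline (10 μM). Compounds tested at 0.3–30 μM in half-log steps; cycloheximide 1 μM as positive control. Luciferase signal expressed as % inhibition of the induced control without compound. IC50 and 95% CI from one experiment in triplicate.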

[4] = molecular target: T1, Hypoxia inducible factors; HIF-1-alpha, HIF-2-alpha; assay: Inhibition of hypoxia-induced HIF1 activation in human T47D cells after 16 hrs by HRE3-TK-luciferase reporter gene assay; assay type: cell-based; in short: as §2
T47D [5] = assay: Cytotoxicity against human T47D cells after 48 hrs by SRB assay; assay type: functional, cell-based
In short: (§3)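 Cells from ATCC treated 48 h with compounds from DMSO stocks (final DMSO under 0.5%). IC50 and 95% CI fitted from one experiment run in triplicate.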

MDA-MB-231 [6] = assay: Cytotoxicity against human MDA-MB-231 cells after 48 hrs by SRB assay; assay type: functional, cell-based; details: MDA-MB-231, 48 h; in short: as §3
T47D [7] = assay: Cytotoxicity against human T47D cells assessed as decrease in cell viability at 30 uM after 48 hrs by SRB assay; assay type: functional
MDA-MB-231 [8] = assay: Cytotoxicity against human MDA-MB-231 cells assessed as decrease in cell viability at 30 uM after 48 hrs by SRB assay; assay type: functional
T47D [9] = assay: Effect on cellular respiration in human T47D cells assessed as increase in oxygen consumption at 10 to 30 uM; assay type: functional
In short: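 Oxygen consumption of intact respiring T47D cells. Compound added in half-log increments; FCCP as reference uncoupler. Rate expressed as % of untreated control. For 10 and 30 μM: mean + SD from three independent experiments. Lower concentrations: n = 2.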

T47D [10] = assay: Decrease in mitochondrial membrane potential in human T47D cells at 10 uM after 15 to 20 mins by TMRM assay; assay type: functional, cell-based
In short: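 T47D cells preloaded with TMRM, then given compound. Epifluorescence images taken before and 15–20 min after addition. Per-cell fluorescence intensity quantified; solvent control 0.26% DMSO; FCCP as reference. Groups compared by unpaired t test.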

Structure (SMILES)	inhibition [1]	inhibition [2]	IC50 [3] [µM]	IC50 [4] [µM]	IC50 (T47D [5]) [µM]	IC50 (MDA-MB-231 [6]) [µM]	Activity (T47D [7]) [%]	Activity (MDA-MB-231 [8]) [%]	Activity (T47D [9]) [%]	Activity (T47D [10])
C[C@@]12CCCc3coc(c31)C(=O)c1cc3c(cc12)C(=O)C1=C(NCCS1(=O)=O)C3=O [ADOCIAQUINONE B]	Active	inactive	0.2	4.6	2.9	6.1	–	–	–	–
C[C@@]12CCCc3coc(c31)C(=O)c1cc3c(O)ccc(OS(=O)(=O)O)c3cc12 [XESTOQUINOL SULFATE]	–	–	> 30	> 30	> 30	> 30	<5	<5	–	–
C[C@@]12CCCc3coc(c31)C(=O)c1cc3c(cc12)C(=O)C=CC3=O [XESTOQUINONE]	inactive	inactive	7.3	12.3	13.8	20.6	–	–	47	inactive
C[C@@]12CCCc3coc(c31)C(=O)c1cc3c(cc12)C(=O)C(CO)=CC3=O	Active	Active	1.5	2.3	4.3	6.3	–	–	–	–
C[C@@]12CCCc3coc(c31)C(=O)c1cc3c(cc12)C(=O)C=C(CO)C3=O	Active	Active	1.2	1.7	3.6	6.5	–	–	47	Active
C[C@@]12CCCc3coc(c31)C(=O)c1cc3c(cc12)C(=O)CCC3=O	inactive	inactive	4.2	10.6	15.9	28.1	–	–	–	–
C[C@@]12CCCc3coc(c31)C(=O)c1cc3c(cc12)C(=O)C1=NCCS(=O)(=O)C1=C3O [ADOCIAQUINONE A]	Active	inactive	0.2	6.4	2.6	6.3	–	–	47	inactive
